# Screening results from PubChem BioAssay.
# Only some compounds are listed: those with a hit (about 1.7% of all), similar ones and a draw of the others.
# miR122 inh – blocks miR-122 activity in Huh7 sensor cells | 340,000 tested, 0.3% active | activation (reporter increase), % at 12.5 µM | Huh7 miR-122 Renilla luciferase sensor, 48 h; neutral wells = 0, positive control = 100;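 active = mean replicate activation score at least 90 and every replicate individually at or above 90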;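 also: higher luciferase means less miR-122 activity so hits act as miR-122 inhibitors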
# CAL PDZ FP-1 – human CAL PDZ-peptide interaction inhibition. Q9HD26. AID 504414. purified CAL PDZ, TMR-peptide fluorescence polarization, 1 h. 330,000 tested, 0.02% active. inhibition, % at 20 µM;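 active = highest replicate inhibition of at least 40%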;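 also: plate controls were DMSO neutral control wells for no effect and unlabeled competitor peptide control wells for full effect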
#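 Control set: unlabelled peptide and DMSO controls / Material: purified CerCALP PDZ construct / Timing: 1 h incubation at room temperature before polarization reading / Doses: 20 µM, one dose / Detection: fluorescence polarization (mP)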
# CFTR F508del cor – correctors of CFTR F508del function in bronchial epithelial cells. CFBE cells, YFP halide quenching; stimulated with forskolin plus potentiator P3; % fluorescence drop versus neutral controls. activity (quench increase), % at 7.58 µM. 350,000 tested, 0.36% active. AID 720511;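 active = mean added fluorescence quench of at least 8% versus neutral control, with both replicates also reaching 8%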;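 also: cells transiently co-express mutant CFTR-F508del with the halide-sensitive YFP; corrector assay measuring rescue of mutant channel to the surface after 24 h compound exposure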
# CAL PDZ FP-2 – CAL PDZ (human) peptide binding inhibition; Q9HD26; purified CAL PDZ, TMR-peptide fluorescence polarization, 1 h; inhibition, % at 24.9 µM; 300,000 tested, 0.92% active;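 active = mean inhibition of at least 30% with at least half of replicates also reaching 30%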;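 also: 0% = DMSO neutral control and 100% = excess unlabeled competitor peptide PRC23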
# ARNT-TACC3 inh – disrupts binding between human ARNT and TACC3; Q9Y6A5; AlphaScreen His-ARNT PAS-B/GST-TACC3 binding, luminescence; TACC3 fragment carries E629A point mutation; inhibition, % at 9.99 µM; 390,000 tested, 0.66% active;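 active = mean inhibition of replicates at least 50% and at least half of replicates each reaching 50%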;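 also: 0% = complete ARNT plus TACC3 wells and 100% = ARNT alone without TACC3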
# PGC1a acetyl inh – PGC1a acetylation modulation, inhibitor mode; 350,000 tested, 0.17% active; inhibition, % at 15.6 µM; U2OS PGC1a acetylation, AlphaScreen anti-acetyl-lysine; with virally co-expressed GCN5 acetyltransferase;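 active = every replicate shows inhibition of at least 40%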;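 also: 0% = neutral control wells and 100% = positive control wells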
# The depositor's hits bear a star; / = no result given; + = active, no number; [ ] = another dose, or the depositor's remark.
SMILES,miR122 inh,CAL PDZ FP-1,CFTR F508del cor,CAL PDZ FP-2,ARNT-TACC3 inh,PGC1a acetyl inh
CC[C@@]1(O)C(=O)OCc2c1cc1n(c2=O)Cc2cc3c(CN(C)C)c(O)ccc3nc2-1,-19.1,-0.2,26.0*,-2.9,-8.5,/
CCS(=O)(=O)Nc1ccc2c(c1)C(=O)N(C)C[C@H](OC)[C@H](C)CN(CCC(F)(F)F)[C@@H](C)CO2,/,/,3.0,/,-2.9,5.7
Cc1noc(C)c1NC(=O)N(C)C[C@H]1OCCCC[C@H](C)Oc2ccc(NS(=O)(=O)c3ccc(Cl)cc3)cc2C(=O)N([C@@H](C)CO)C[C@@H]1C,-0.3[16.7 µM],/,0.9,/,-7.5,3.6
O=C(Nc1ccnn1C1CCN(C2CCC2)CC1)c1ccccc1,-5.7,-0.1,2.5,68.6*,-9.1,6.3
C[C@@H]1CCCCO[C@@H](CN(C)Cc2ccccc2)[C@@H](C)CN([C@@H](C)CO)C(=O)c2cc(NS(=O)(=O)c3cn(C)cn3)ccc2O1,1.3[16.7 µM],/,-1.6,/,-16.2,-1.7
N#Cc1c(NC(=O)c2ccccc2)sc2c1CCC2,110.7*,-2.0,/,-4.6,/,-10.9
C[C@@H]1CCCCO[C@@H](CN(C)C(=O)Nc2ccc3c(c2)OCO3)[C@H](C)CN([C@@H](C)CO)C(=O)c2cc(NC(=O)Cc3ccccc3)ccc2O1,-9.3[16.7 µM],/,2.8,/,10.1,-16.5
O=C(Nc1ccc(OC(F)F)c(Cl)c1)C(c1ccccc1)c1ccccc1,/,-0.7,1.3,-6.7,/,/
COc1ccccc1NS(=O)(=O)c1cc(C(=O)NCC2CCCO2)ccc1C (stereo not given),/,-2.3,2.5,-1.9,4.9,/
C[C@@H]1CN([C@@H](C)CO)C(=O)Cc2cc(NC(=O)c3ccncc3)ccc2O[C@@H]1CN(C)C(=O)Nc1ccc2c(c1)OCO2,6.7[16.7 µM],/,5.1,/,/,5.9
COc1ccc(CCN(C)C(=O)c2c(C)nn(CC(C)C)c2Cl)cc1OC,-6.7,-1.2,0.2,103.5*,-1.3,-1.2
Clc1ccccc1CN1CCN(c2ncccn2)CC1,-2.2,-9.4,-0.3,-16.2,-0.7,-1.5
C[C@H]1CN([C@@H](C)CO)C(=O)c2cc(NC(=O)Cc3ccccc3)ccc2O[C@@H]1CN(C)Cc1ccc(C(F)(F)F)cc1,-2.0[16.7 µM],/,-1.1,/,5.9,0.8
CN1CCN(C(c2ccc(F)cc2)c2ccc3cccnc3c2O)CC1 (stereo not given),-8.6,-1.3,/,-2.2,8.4,0.7
COc1ccc(S(=O)(=O)NCCC(=O)OCC(=O)c2ccc[nH]2)cc1[N+](=O)[O-],-9.5,-0.3,-0.2,45.9*,-4.0,8.4
O=C(CNC1CCCCC1)NN=C(c1ccccc1)c1ccccc1,/,-3.1,11.9*,-6.8,3.3,/
c1ccc(-c2cc(-c3ccc(N4CCOCC4)cc3)nc3ccccc23)cc1,-10.7,-0.7,/,37.0*,-25.9,-6.3
Cc1c(O)ccc(/C=N/Nc2ncccc2[N+](=O)[O-])c1O,/,0.5,-1.9,-7.7,-6.5,/
Cc1cc(C(=O)N2CCC2(C)C(=O)NCCC#N)nn1C (stereo not given),0.9,/,-0.6,/,/,-6.1
O=C(C[C@H]1CC[C@H]2[C@@H](COC[C@@H](O)CN2Cc2ccc(Oc3ccccc3)cc2)O1)N1CCOCC1,1.7[16.7 µM],/,-1.1,/,-2.6,-2.3
CCN(CC)c1ccc(/C=N/Nc2nc(C)cc(=O)[nH]2)c(O)c1,-24.9,-0.8,5.9,-3.8,64.1*,/
CC(C)CC1NC(=O)N(CC(=O)N(C)C2CCCCC2)C1=O (stereo not given),-3.2,0.3,1.1,108.2*,/,2.1
COc1ccc(/C=N/NC(=O)COc2ccccc2-c2ccccc2)cc1,128.7*,-2.2,/,-2.0,/,-20.8
COc1cccc(NC(=O)Nc2ccc3c(c2)OC[C@@H](C)NC[C@H](C)[C@@H](OC)CN(C)C3=O)c1,6.0[16.7 µM],/,2.8,/,-5.6,1.6
COc1ccc2cc(C(=O)N/N=C/c3sc4ccccc4c3O)ccc2c1,/,-1.3,1.8,-10.6,64.5*,/
SMILES,miR122 inh,CAL PDZ FP-1,CFTR F508del cor,CAL PDZ FP-2,ARNT-TACC3 inh,PGC1a acetyl inh
Cc1ccc(OCc2nc(-c3ccccn3)n[nH]2)cc1,-2.2,0.3,/,-1.7,/,-15.8
Cn1c(-c2ccc3c(c2)OCO3)cnc1NCc1ccccc1,9.2,-0.6,/,-4.2,9.0,/
Cc1cccc(S(=O)(=O)N[C@@H]2CC[C@@H](CCn3cc(-c4ccccn4)nn3)O[C@H]2CO)c1,/,/,2.4,/,/,-14.1
O=C(CCN1CCOCC1)N/N=C/c1cc(Br)cc(Br)c1O,-0.8,-2.9,3.2,0.7,69.7*,4.3
CCO/C=C1\C(=O)N(c2ccccc2)C(=O)c2ccccc21,-7.0,-1.2,/,-1.0,1.6,-5.5
COCCOC(=O)C1=C(C)NC2=C(C(=O)CC(C)(C)C2)C1c1cccnc1 (stereo not given),-13.5,-0.6,/,-2.6,-4.6,7.4
Cc1ccc(S(=O)(=O)c2c(C)cc(C)nc2Oc2cccc(C(F)(F)F)c2)cc1,5.2,-1.0,/,-3.3,+,-32.0
COc1cc(CC(=O)NCC(C)(C)N2CCOCC2)cc(OC)c1OC,1.2,-0.3,0.3,55.1*,-7.4,3.1
Cc1ccc(C(=O)NC(=S)NCC(=O)c2ccccc2)cc1,-12.9,/,/,33.1*,-4.5,8.1
O=C(NNC(=S)NC(=O)c1cccnc1)c1ccc(Cl)cc1,10.5,0.0,/,-1.8,-9.9,-2.6
Cc1ccc(NC(=O)c2ccc(S(=O)(=O)N3CCOCC3)cc2)nc1,215.5*,-1.0,/,1.2,0.5,12.5
CCCCc1ncc(CN2CCC(n3nccc3NC(=O)c3ccccc3OC)CC2)[nH]1,-1.9,0.0,2.6,111.2*,-3.6,5.6
C[C@H](CO)N1C[C@H](C)[C@H](CN(C)C(=O)Nc2cccc3ccccc23)Oc2ccc(NC(=O)Nc3ccc4c(c3)OCO4)cc2CC1=O,-2.4[16.7 µM],/,-3.2,/,/,-5.7
S=C(NN=Cc1ccccn1)N(Cc1ccccn1)Cc1ccccn1,15.4,-0.4,2.5,3.4,58.7*,2.4
Oc1ccccc1C=NCCN1CCN(CCN=Cc2ccccc2O)C1c1ccccc1O (stereo not given),/,-0.2,1.0,-2.1,71.3*,9.0
CCOC(=O)c1cnc2nc(C(F)(F)F)[nH]n2c1=O,-10.3,-0.9,/,102.7*,-13.3,-6.4
CC(C)(C)c1ccc(S(=O)(=O)Nc2ccc(C(=O)N3CCCC3)cc2)cc1,/,-2.0,-0.7,-1.4,/,/
COc1ccc(C(CNC(=O)Cc2ccccc2)N2CCCCC2)cc1 (stereo not given),9.3,-3.3,0.3,-1.6,-7.1,-4.6
